Active and inactive are the calls of the source. The calls are words filed in the database; no cut-off is given here.
How the values were obtained:
Rattus norvegicus [1] = test: Reduction in peripheral blood lymphocytes in stringent Dark Agouti to Lewis rat heterotopic vascular heart allotransplantation model at 30 mg/kg, po bid coadministered with 0.3 mg/kg, qd everolimus measured post 50 days post transplant relative to untreated control; type: functional; design: scale not given: the % may be the effect or the level left
In short: (§1)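 DA donor hearts were grafted into Lewis recipients. Treatment started 3 days before transplantation: prodrug 30 mg/kg po b.i.d. (PEG200/water, pH 5) alone or with sotrastaurin 10 mg/kg po b.i.d. or everolimus 0.3 mg/kg po q.d. Grafts were followed to rejection or up to 50 days. Allografts were formalin-fixed, cut at 3 μm, stained with H&E and trichrome, and scored for rejection. Lymphocytes were counted weekly before dosing, and body weight was monitored.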

Rattus norvegicus [2] = test: Toxicity in stringent Dark Agouti to Lewis rat heterotopic vascular heart allotransplantation model assessed as incidence of histopathological changes at 30 mg/kg, po bid coadministered with 0.3 mg/kg, qd everolimus by hematoxylin and eosin staining; type: organism-based; conditions: in vivo; in short: as §1
Rattus norvegicus [3] = test: Toxicity in stringent Dark Agouti to Lewis rat heterotopic vascular heart allotransplantation model assessed as change in body weight at 30 mg/kg, po bid coadministered with 0.3 mg/kg, qd everolimus; type: organism-based; conditions: in vivo; in short: as §1
Rattus norvegicus [4] = test: Toxicity in stringent Dark Agouti to Lewis rat heterotopic vascular heart allotransplantation model assessed as compound tolerance at 30 mg/kg, po bid coadministered with 10 mg/kg, bid sotrastaurin; type: organism-based; conditions: in vivo; in short: as §1
Rattus norvegicus [5] = test: Toxicity in stringent Dark Agouti to Lewis rat heterotopic vascular heart allotransplantation model assessed as change in body weight at 30 mg/kg, po bid; type: organism-based; design: dose 30 mg/kg, route oral; conditions: in vivo; in short: as §1
Rattus norvegicus [6] = test: Toxicity in stringent Dark Agouti to Lewis rat heterotopic vascular heart allotransplantation model assessed as compound tolerance at 30 mg/kg, po bid; type: organism-based; design: dose 30 mg/kg, route oral; conditions: in vivo; in short: as §1
Rattus norvegicus [7] = test: Increase in allograft survival in stringent Dark Agouti to Lewis rat heterotopic vascular heart allotransplantation model assessed as improvement in histological changes at 30 mg/kg, po bid coadministered with 0.3 mg/kg, qd everolimus by hematoxylin and eosin staining; type: functional, organism-based; in short: as §1
Rattus norvegicus [8] = test: Increase in allograft survival in stringent Dark Agouti to Lewis rat heterotopic vascular heart allotransplantation model assessed as improvement in histological changes at 30 mg/kg, po bid coadministered with 10 mg/kg, bid sotrastaurin by hematoxylin and eosin staining; type: functional, organism-based; in short: as §1
Rattus norvegicus [9] = test: Increase in allograft survival in stringent Dark Agouti to Lewis rat heterotopic vascular heart allotransplantation model assessed as allograft mean survival time at 30 mg/kg, po bid coadministered with 0.3 mg/kg, qd everolimus (reference value: 6 days); type: functional
Rattus norvegicus [10] = test: Increase in allograft survival in stringent Dark Agouti to Lewis rat heterotopic vascular heart allotransplantation model assessed as allograft mean survival time at 30 mg/kg, po bid coadministered with 10 mg/kg, bid sotrastaurin (reference value: 6 days); type: functional
In short: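 This was a DA-to-Lewis heart allograft model with co-treatment from 3 days before transplantation. The prodrug was given po b.i.d. in PEG200/water at pH 5, plus the PKC inhibitor po b.i.d. in D-glucose/PEG400/water/HCl. Lymphocytes were counted weekly before dosing, and blood levels of both drugs were determined. Survival was followed up to 50 days, as median days, with H&E and trichrome histology.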

Rattus norvegicus [11] = test: Increase in allograft survival in stringent Dark Agouti to Lewis rat heterotopic vascular heart allotransplantation model assessed as allograft mean survival time at 30 mg/kg, po bid (reference value: 6 days); type: functional
Rattus norvegicus [12] = test: Induction of capillary leakage in Lewis rat Evans blue dye lung leakage model assessed as thorax fluid level at 30 mg/kg, po bid measured after 96 hrs relative to untreated control; type: organism-based; design: dose 30 mg/kg, route oral; conditions: in vivo
In short: (§2)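 Male Lewis rats were gavaged twice daily with vehicle or 30 mg/kg in 30% PEG200/buffer. Evans blue dye (20 mg/2 mL NaCl/kg iv) was given under anesthesia at 5, 23 or 95 h. One hour later the rats were bled, lungs were perfused with saline, dried at 60 °C for 24 h, weighed, and dye was extracted in formamide (24 h, 37 °C). Thoracic fluid volume was also recorded.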

Rattus norvegicus [13] = test: Induction of capillary leakage in Lewis rat Evans blue dye lung leakage model assessed as thorax fluid level at 30 mg/kg, po bid measured after 6 hrs relative to untreated control; type: organism-based; design: dose 30 mg/kg, route oral; conditions: in vivo; in short: as §2
Rattus norvegicus [14] = test: Induction of capillary leakage in Lewis rat Evans blue dye lung leakage model at 30 mg/kg, po bid measured 96 hrs after 6 hrs relative to untreated control; type: organism-based; design: dose 30 mg/kg, route oral; conditions: in vivo; in short: as §2
Rattus norvegicus [15] = test: Induction of capillary leakage in Lewis rat Evans blue dye lung leakage model at 30 mg/kg, po bid measured 6 hrs after 6 hrs relative to untreated control; type: organism-based; design: dose 30 mg/kg, route oral; conditions: in vivo; in short: as §2
[16] = Stability in pH 10 buffer assessed as compound remaining measured after 17 hrs by UPLC; type: physicochemical; conditions: pH 10, 17 h
In short: (§3)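 The ester was incubated in buffer at pH 7.4 or pH 10. Remaining ester and the hydrolysed carboxylic acid were followed over time by UPLC, at time points out to 82 h.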

[17] = Stability in pH 7.4 buffer assessed as compound hydrolysis measured after 49 hrs by UPLC; type: physicochemical; conditions: read-out: Drug degradation; in short: as §3
[18] = Stability in pH 7.4 buffer assessed as compound hydrolysis measured after 82 hrs by UPLC; type: physicochemical; conditions: pH 7.4, 82 h; in short: as §3
[19] = Stability in pH 7.4 buffer assessed as compound hydrolysis measured after 18 hrs by UPLC; type: physicochemical; conditions: read-out: Drug degradation; in short: as §3
[20] = Stability in pH 7.4 buffer assessed as compound hydrolysis measured after 2 hrs by UPLC; type: physicochemical; conditions: read-out: Drug degradation; in short: as §3
Rattus norvegicus [21] = test: Reduction in peripheral blood lymphocytes in Lewis rat assessed as remaining circulating lymphocytes level at 30 mg/kg, po administered as single dose measured 24 hrs post dose by automated hematology analyzer; type: functional
In short: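 Male Lewis rats receive a single oral dose of compound or vehicle, freshly made in 30% PEG200/buffer. Blood (<200 μL) is drawn by sublingual puncture under isoflurane 5% v/v at baseline and later time points. Lymphocytes are counted on an automated hematology analyzer, and each animal's change is expressed as percent of its own pre-treatment baseline.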

[22] = Cmax in Lewis rat blood at 30 mg/kg, po administered as single dose measured 8 hrs post dose
[23] = Drug level in Lewis rat blood at 30 mg/kg, po administered as single dose measured 24 hrs post dose; conditions: read-out: Drug uptake
[24] = Drug level in Lewis rat blood at 30 mg/kg, po administered as single dose measured 0.25 hrs post dose; conditions: read-out: Drug uptake
Blood [25] = test: Cmax in Lewis rat blood assessed as level of (S)-2-{[3'-(4-Chloro-2,5-dimethylphenylsulfonylamino)-3,5-dimethylbiphenyl-4-carbonyl]methylamino}-4-dimethylaminobutyric Acid Hydrochloride at 30 mg/kg, po administered as single dose measured 8 hrs post dose; conditions: in vivo
Blood [26] = test: Drug level in Lewis rat blood assessed as level of (S)-2-{[3'-(4-Chloro-2,5-dimethylphenylsulfonylamino)-3,5-dimethylbiphenyl-4-carbonyl]methylamino}-4-dimethylaminobutyric Acid Hydrochloride at 30 mg/kg, po administered as single dose measured 24 hrs post dose; conditions: in vivo

COC(=O)[C@H](CCN(C)C)N(C)C(=O)c1c(C)cc(-c2cccc(NS(=O)(=O)c3cc(C)c(Cl)cc3C)c2)cc1C
Activity (Rattus norvegicus [1]): 9% | Activity (Rattus norvegicus [2]): Non-toxic | Activity (Rattus norvegicus [3]): Non-toxic | Activity (Rattus norvegicus [4]): Non-toxic | Activity (Rattus norvegicus [5]): Non-toxic | Activity (Rattus norvegicus [6]): Non-toxic | Activity (Rattus norvegicus [7]): Active | Activity (Rattus norvegicus [8]): Active | MST (Rattus norvegicus [9]): >50 days | MST (Rattus norvegicus [10]): >50 days | MST (Rattus norvegicus [11]): 8 days | Activity (Rattus norvegicus [12]): Non-toxic | Activity (Rattus norvegicus [13]): 1 mL | fold change (FC) (Rattus norvegicus [14]): 2.2 | fold change (FC) (Rattus norvegicus [15]): 3 | Stability [16]: Unstable | degraded at 49 h [17]: 85% | Stability [18]: Unstable | degraded at 18 h [19]: 48% | degraded at 2 h [20]: 9% | Activity (Rattus norvegicus [21]): 22% | Cmax [22]: 364 ng/mL | concentration at 24 h [23]: 50 ng/mL | concentration at 0.25 h [24]: 146 ng/mL | Cmax (Blood [25]): 29 ng/mL | Drug uptake (Blood [26]): 5 ng/mL

Reference: ChEMBL document CHEMBL2176995, “An oral sphingosine 1-phosphate receptor 1 (S1P(1)) antagonist prodrug with efficacy in vivo: discovery, synthesis, and evaluation” (J Med Chem, 2012)
